In ChEMBL document CHEMBL3632514, “Radiolabelling and positron emission tomography of PT70, a time-dependent inhibitor of InhA, the Mycobacterium tuberculosis enoyl-ACP reductase” (Bioorg Med Chem Lett, 2015):

Tests used:
[1] = system: Mycobacterium tuberculosis; experiment: Binding affinity to Mycobacterium tuberculosis InhA assessed as residence time
[2] = system: Mycobacterium tuberculosis; experiment: Binding affinity to Mycobacterium tuberculosis InhA:NAD+ complex expressed in Escherichia coli BL21(DE3)pLysS assessed as residence time
[3] = Octanol-phosphate buffer partition coefficient, log D of the compound at pH 7.4; format: physicochemical; details: octanol/water
Procedure, shortened: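 Partitioning between octanol and pH 7.4 phosphate buffer, with the carbon-11 radiolabel used to report drug concentration in each phase.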

[4] = Plasma protein binding in baboon after 10 mins; format: ADME, cell-free; details: papio anubis
[5] = Drug uptake in iv dosed baboon kidney measured over 90 mins by PET image analysis; format: ADME, organism-based; details: papio anubis, in vivo, 1.5 h
Procedure, shortened: (§1)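 Dynamic PET scan of baboons over 90 min after i.v. [11C]-labelled radiotracer. Peripheral organ time-activity curves were derived from regions of interest drawn manually on the images.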

Kidney [6] = experiment: Drug uptake in mouse kidney measured at 60 mins; format: ADME, tissue-based; details: in vivo, 1 h
Procedure, shortened: (§2)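 Healthy mice were injected with [11C]-labelled tracer. Tissue radioactivity was measured at 20, 40 and 60 min post-injection and expressed as % injected dose/gram. Values are mean ± SD of three animals.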

Blood [7] = experiment: Drug uptake in mouse blood measured at 60 mins; format: ADME, tissue-based; details: 1 h; procedure, shortened: as §2
Lung [8] = experiment: Drug uptake in mouse lung measured at 20 mins; format: ADME, tissue-based; details: in vivo; procedure, shortened: as §2
Lung [9] = experiment: Drug uptake in mouse lung measured at 60 mins; format: ADME, tissue-based; details: in vivo, 1 h; procedure, shortened: as §2
Kidney [10] = experiment: Drug uptake in mouse kidney measured at 40 mins; format: ADME, tissue-based; details: in vivo; procedure, shortened: as §2
[11] = Drug uptake in iv dosed baboon lung measured over 90 mins by PET image analysis; format: ADME, organism-based; details: papio anubis, in vivo, 1.5 h; procedure, shortened: as §1
[12] = Drug uptake in iv dosed baboon liver measured over 90 mins by PET image analysis; format: ADME, organism-based; details: papio anubis, in vivo, 1.5 h; procedure, shortened: as §1
[13] = Drug uptake in iv dosed baboon blood measured over 90 mins by PET image analysis; format: ADME, organism-based; details: papio anubis, in vivo, 1.5 h; procedure, shortened: as §1
Spleen [14] = experiment: Drug uptake in mouse spleen measured at 20 mins; format: ADME, tissue-based; details: in vivo; procedure, shortened: as §2
[15] = Drug uptake in iv dosed baboon spleen measured over 90 mins by PET image analysis; format: ADME, organism-based; details: papio anubis, in vivo, 1.5 h; procedure, shortened: as §1
Lung [16] = experiment: Drug uptake in mouse lung measured at 40 mins; format: ADME, tissue-based; details: in vivo; procedure, shortened: as §2
Spleen [17] = experiment: Drug uptake in mouse spleen measured at 40 mins; format: ADME, tissue-based; details: in vivo; procedure, shortened: as §2
[18] = Drug uptake in iv dosed baboon heart measured over 90 mins by PET image analysis; format: ADME, organism-based; details: papio anubis, in vivo, 1.5 h; procedure, shortened: as §1
Blood [19] = experiment: Drug uptake in mouse blood measured at 40 mins; format: ADME, tissue-based; procedure, shortened: as §2
[20] = Drug uptake in iv dosed baboon gallbladder measured over 90 to 120 mins by PET image analysis; format: ADME, organism-based, Gall bladder; details: papio anubis, in vivo
Spleen [21] = experiment: Drug uptake in mouse spleen measured at 60 mins; format: ADME, tissue-based; details: in vivo, 1 h; procedure, shortened: as §2
Liver [22] = experiment: Drug uptake in mouse liver measured at 40 mins; format: ADME, tissue-based; details: in vivo; procedure, shortened: as §2
Lung [23] = experiment: Drug uptake in mouse lung pretreated with unlabelled compound for 1 hr followed by radiolabeled compound treatment measured after 20 mins by PET image analysis; format: ADME, tissue-based; details: in vivo
Procedure, shortened: (§3)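 Mice received a 200 mg/kg predose of unlabelled compound 1 h before [11C]-tracer injection. Tissue radioactivity was read 20 min after the tracer and given as % injected dose/gram, mean ± SD of three animals.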

Brain = experiment: Drug uptake in iv dosed baboon brain measured over 15 to 90 mins by PET image analysis; format: ADME, organism-based; details: papio anubis, in vivo
Procedure, shortened: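 Baboon PET after i.v. radiolabelled drug, with images acquired for 90 min. Dose-corrected coronal images were summed over 15–90 min. Time-activity curves came from manually drawn regions of interest.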

Kidney [24] = experiment: Drug uptake in mouse kidney measured at 20 mins; format: ADME, tissue-based; details: in vivo; procedure, shortened: as §2
Liver [25] = experiment: Drug uptake in mouse liver measured at 60 mins; format: ADME, tissue-based; details: in vivo, 1 h; procedure, shortened: as §2
Spleen [26] = experiment: Drug uptake in mouse spleen pretreated with unlabelled compound for 1 hr followed by radiolabeled compound treatment measured after 20 mins by PET image analysis; format: ADME, tissue-based; details: in vivo; procedure, shortened: as §3
Blood [27] = experiment: Drug uptake in mouse blood measured at 20 mins; format: ADME, tissue-based; procedure, shortened: as §2

SMILES: NC(=O)C1=CN([C@@H]2O[C@H](COP(=O)(O)OP(=O)(O)OC[C@H]3O[C@@H](n4cnc5c(N)ncnc54)[C@H](O)[C@@H]3O)[C@@H](O)[C@H]2O)C=C[C@@H]1C(=O)c1ccncc1
- TIME [1]: 1 h

SMILES: CCCCCCc1ccc(Oc2ccccc2C)c(O)c1
- TIME [2]: 0.4 h
- logD [3]: 3.65
- PPB [4]: 99.76%

SMILES: CCCCCCc1ccc(Oc2ccccc2[11CH3])c(O)c1
- Drug uptake [5]: Active
- Drug uptake (Kidney [6]): 0.31 %ID/cc
- Drug uptake (Blood [7]): 0.55 %ID/cc
- Drug uptake (Lung [8]): 1.36 %ID/cc
- Drug uptake (Lung [9]): 1.35 %ID/cc
- Drug uptake (Kidney [10]): 1.45 %ID/cc
- Drug uptake [11]: Not Active
- Drug uptake [12]: Active
- Drug uptake [13]: Not Active
- Drug uptake (Spleen [14]): 1.82 %ID/cc
- Drug uptake [15]: Active
- Drug uptake (Lung [16]): 1.26 %ID/cc
- Drug uptake (Spleen [17]): 0.93 %ID/cc
- Drug uptake [18]: Not Active
- Drug uptake (Blood [19]): 1.46 %ID/cc
- Drug uptake [20]: Active
- Drug uptake (Spleen [21]): 0.21 %ID/cc
- Drug uptake (Liver [22]): 15.7 %ID/cc
- Drug uptake (Lung [23]): Active
- Drug uptake (Brain): Active
- Drug uptake (Kidney [24]): 2.21 %ID/cc
- Drug uptake (Liver [25]): 14.09 %ID/cc
- Drug uptake (Spleen [26]): Active
- Drug uptake (Blood [27]): 1.7 %ID/cc

SMILES: CCCCCCc1ccc(Oc2ccccc2[11C]#N)c(O)c1
- Drug uptake (Brain): Active
